Results: paper PMC6210076 (ACS Omega, 2018)
Where “and” joins values, the source holds several entries; their conditions need not be identical. Equal entries are not always repeated.

Target: T1, HPA (Helix pomatia, UniProt Q2F1K8)
T1 sequence (Q2F1K8 20-121): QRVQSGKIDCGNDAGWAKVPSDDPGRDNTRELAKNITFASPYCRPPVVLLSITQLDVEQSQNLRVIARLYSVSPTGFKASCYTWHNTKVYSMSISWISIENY
Assay: Fluorescent microarray competition: Alexa Fluor 647-labeled HPA
Assay type: biochemical
Settings: IC50,microarray (μM); SEM
In short: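 Glycoconjugates spotted in triplicate on NHS-coated glass slides from PBS pH 8.5 with 5% glycerol. Slides held 17−20 h at 70% humidity, then blocked 1 h at 37 °C in ethanolamine/boric acid/Tween 20 buffer pH 8.5. Probing in 16-well masks under slow agitation, then Tween-PBS washes. Scanned at 635 nm excitation. Mean fluorescence fitted against log competitor concentration.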

IC50: 180 µM and 301 µM and 687 µM and 449 µM
SMILES: CC(=O)N[C@H]1C(O)O[C@H](CO)[C@H](O)[C@@H]1O (stereo partly drawn) [GalNAc, N-acetyl-D-galactosamine]
